Measured values of several laboratories.
Compare with care: the assays were run in different laboratories.
mraY: mraY (Staphylococcus aureus, UniProt Q2FZ93)
HTR2B: 5-hydroxytryptamine receptor 2B (HTR2B, Homo sapiens, UniProt P41595)
HTR2C: 5-hydroxytryptamine receptor 2C (HTR2C, Homo sapiens, UniProt P28335)

| Compound | target | assay | setting | inhibition [%] |
| --- | --- | --- | --- | --- |
| CCN1/C(=C/C(C)=O)Sc2ccc(F)cc21 | Gastrin/cholecystokinin type B receptor (CCKBR, Homo sapiens, UniProt P32239) | ligand displacement, radioligand | 10 µM | 1.43 |
| CCCCCCC#Cc1cncc(-c2nnc(SCc3cc([N+](=O)[O-])cc([N+](=O)[O-])c3)n2CCCN)c1 | mraY | cell-free assay, inhibitor | 250 µM | 100 |
| NC/C(=C\F)COc1cccc(Cn2c(=S)[nH]c(=O)c3[nH]cnc32)c1 | HTR2B | ligand displacement, radioligand | 10 µM | < 50 |
| Cc1cc(O)c(-c2ccc([C@@H](C)CN(C)C)cc2)c2c1[nH]c(=O)c1sccc12 | Acylglycerol kinase, mitochondrial (Homo sapiens, UniProt Q53H12) | enzyme activity, inhibitor | 0.1 µM, lysate | 1.28 |
| COc1cc2c3c(c1OC)-c1c(OC)ccc(NC(C)=O)c1CC3N(C)CC2 (stereo not drawn) | HTR2C | ligand displacement, radioligand | 10 µM | 3 |
| CCCCCCC#Cc1cncc(-c2nnc(SCc3cc([N+](=O)[O-])cc([N+](=O)[O-])c3)n2CCO)c1 | mraY | cell-free assay, inhibitor | 250 µM | 55 |
| COc1cc2c3c(c1OC)-c1c(OC)ccc(-c4ccc(C#N)cc4)c1CC3N(C)CC2 (stereo not drawn) | HTR2B | ligand displacement, radioligand | 10 µM | 65 |
| CCCCCCC#Cc1cncc(-c2nnc(SC[C@H]3O[C@@H](n4ccc(=O)[nH]c4=O)[C@H](O)[C@@H]3O)n2C)c1 | mraY | cell-free assay, inhibitor | 250 µM | 0 |
| COc1cc2c3c(c1OC)-c1c(OC)ccc(N4CCOCC4)c1CC3N(C)CC2 (stereo not drawn) | HTR2C | ligand displacement, radioligand | 10 µM | 50 |
| CCCCCCC#Cc1cncc(-c2nnc(SCc3ccc(Cl)cc3)n2CCO)c1 | mraY | cell-free assay, inhibitor | 250 µM | 0 |
| CC[N+]1(C)CCc2cc(OC)c(OC)c3c2C1Cc1cccc(OC)c1-3 (stereo not drawn) | HTR2C | ligand displacement, radioligand | 10 µM | -19 |
| Cc1cc(F)cc2c(CCC(=O)N[C@@H]3C(=O)NC[C@H]3O)c(-c3ccc(F)cc3)[nH]c12 | HTR2B | cell-free assay | 10 µM | 10 |
